Values after ≈ are worked out from the molar mass of the structure shown. Active and inactive are the calls of the source. The rule behind the calls is not given here.
Assays:
Streptococcus salivarius [1] = experiment: Bactericidal activity against Streptococcus salivarius ATCC 6301 incubated for 24 hrs under aerobic condition by MABA; format: functional; details: ATCC 6301, 24 h
Klebsiella pneumoniae [2] = experiment: Antibacterial activity against Klebsiella pneumoniae ATCC 12019 incubated for 24 hrs under aerobic condition by MABA; format: functional; details: ATCC 12019, 24 h, read-out: MIC100
Method in brief: (§1)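 Mid-log cultures at OD 0.5 were exposed to serial dilutions under aerobic conditions at 37 °C for 24 h. Resazurin was then added from a 0.08% stock for 1 h. MIC100 was the lowest concentration where the dye stayed blue (pink means growth). Absorbance was also read at 570 and 600 nm.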

Staphylococcus aureus [3] = experiment: Antibacterial activity against Staphylococcus aureus ATCC 25923 incubated for 24 hrs under aerobic condition by MABA; format: functional; details: ATCC 25923, 24 h, read-out: MIC100; method in brief: as §1
[4] = Half life in Sprague-Dawley rat liver microsomes at 500 ng/ml preincubated for 5 mins followed by NADPH addition by C-MS/MS analysis; format: ADME, microsome
[5] = system: Mycolicibacterium smegmatis; experiment: Bactericidal activity against Mycobacterium smegmatis ATCC 607 incubated for 48 hrs under aerobic condition by MABA; format: functional; details: ATCC 607, 48 h
Klebsiella pneumoniae [6] = experiment: Bactericidal activity against Klebsiella pneumoniae ATCC 12019 incubated for 24 hrs under aerobic condition by MABA; format: functional; details: ATCC 12019, 24 h
[7] = Selectivity index, ratio of IC50 for African green monkey Vero cells to MIC100 for replicating Mycobacterium tuberculosis H37Rv by MABA; format: toxicity; details: read-out: Selectivity Index
Method in brief: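 Vero cells are cultured in EMEM with 10% FBS and exposed for 72 h to 0.78–200 µg/mL. Medium is switched to phenol-red-free EMEM, MTT is added, and formazan is read at 570 nm to give IC50. The selectivity index is Vero IC50 divided by the MABA MIC.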

[8] = system: Mycobacterium tuberculosis; experiment: Bactericidal activity against replicating Mycobacterium tuberculosis H37Rv incubated for 15 days under aerobic condition by MABA; format: functional; details: 360 h
Method in brief: (§2)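 Mtb H37Rv grown in 7H9/OADC at 37 °C with shaking to OD600 0.5. The 0.5-OD culture is exposed aerobically to serial dilutions for 15 days at 37 °C. Resazurin (0.02% stock) is then added for 4 h at 37 °C with shaking.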

Acinetobacter baumannii [9] = experiment: Bactericidal activity against Acinetobacter baumannii ATCC 19606 incubated for 24 hrs under aerobic condition by MABA; format: functional; details: ATCC 19606 = CIP 70.34 = JCM 6841, 24 h
Escherichia coli [10] = experiment: Antibacterial activity against Escherichia coli ATCC 10798 incubated for 24 hrs under aerobic condition by MABA; format: functional; details: ATCC 10798, 24 h, read-out: MIC100; method in brief: as §1
Escherichia coli [11] = experiment: Inhibition of protein translation/transcription in Escherichia coli S30 cell extract at 0.1 ug/ml using circular DNA with pBESTluc after 60 mins by luciferase reporter gene assay; format: functional
Method in brief: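 Coupled transcription/translation used E. coli S30 extract, amino acid mix and premix, with the pBESTluc template carrying firefly luciferase under the tac promoter. Compounds were added in DMSO and reactions were started with DNA. Incubation was 60 min at 37 °C, stopped on ice, and luciferase was read after adding assay substrate.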

Staphylococcus aureus [12] = experiment: Bactericidal activity against Staphylococcus aureus BAA 1683 incubated for 24 hrs under aerobic condition by MABA; format: functional; details: BAA 1683, 24 h
Clostridioides difficile = experiment: Bactericidal activity against Clostridium difficile ATCC 700057 incubated for 24 hrs […] by MABA; format: functional; details: ATCC 700057, 24 h
Acinetobacter baumannii [13] = experiment: Antibacterial activity against Acinetobacter baumannii ATCC 19606 incubated for 24 hrs under aerobic condition by MABA; format: functional; details: ATCC 19606 = CIP 70.34 = JCM 6841, 24 h, read-out: MIC100; method in brief: as §1
Staphylococcus aureus [14] = experiment: Bactericidal activity against Staphylococcus aureus BAA 44 incubated for 24 hrs under aerobic condition by MABA; format: functional; details: BAA 44, 24 h
[15] = system: Mycolicibacterium smegmatis; experiment: Antibacterial activity against Mycobacterium smegmatis ATCC 607 incubated for 48 hrs under aerobic condition by MABA; format: functional; details: ATCC 607, 48 h, read-out: MIC100
Method in brief: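 Mid-log culture at OD 0.5 was incubated with serial dilutions aerobically at 37 °C for 48 h. Resazurin was then added from a 0.08% stock for 1 h. MIC100 was the lowest concentration that stayed blue; absorbance was also read at 570/600 nm.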

Enterococcus faecalis [16] = experiment: Antibacterial activity against Enterococcus faecalis ATCC 349 incubated for 24 hrs under aerobic condition by MABA; format: functional; details: ATCC 349, 24 h, read-out: MIC100; method in brief: as §1
Staphylococcus aureus [17] = experiment: Bactericidal activity against Staphylococcus aureus ATCC 25923 incubated for 24 hrs under aerobic condition by MABA; format: functional; details: ATCC 25923, 24 h
Bacillus subtilis [18] = experiment: Bactericidal activity against Bacillus subtilis ATCC 6051 incubated for 24 hrs under aerobic condition by MABA; format: functional; details: ATCC 6051, 24 h
Staphylococcus aureus [19] = experiment: Antibacterial activity against Staphylococcus aureus BAA 2094 incubated for 24 hrs under aerobic condition by MABA; format: functional; details: BAA 2094, 24 h, read-out: MIC100
Method in brief: (§3)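 Resazurin was then added from a 0.08% stock for 1 h. MIC100 was the lowest concentration where the dye stayed blue (pink means growth). Absorbance was also read at 570 and 600 nm.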

Enterococcus faecalis [20] = experiment: Antibacterial activity against Enterococcus faecalis ATCC 19433 incubated for 24 hrs under aerobic condition by MABA; format: functional; details: ATCC 19433, 24 h, read-out: MIC100; method in brief: as §1
Streptococcus pneumoniae [21] = experiment: Bactericidal activity against Streptococcus pneumoniae ATCC 6301 incubated for 24 hrs under aerobic condition by MABA; format: functional; details: ATCC 6301, 24 h
Staphylococcus aureus [22] = experiment: Bactericidal activity against Staphylococcus aureus incubated for 24 hrs under aerobic condition by MABA; format: functional
Staphylococcus aureus [23] = experiment: Bactericidal activity against Staphylococcus aureus BAA 2094 incubated for 24 hrs under aerobic condition by MABA; format: functional; details: BAA 2094, 24 h
Staphylococcus aureus [24] = experiment: Antibacterial activity against Staphylococcus aureus BAA 1683 incubated for 24 hrs under aerobic condition by MABA; format: functional; details: BAA 1683, 24 h, read-out: MIC100; method in brief: as §1
[25] = system: Mycolicibacterium smegmatis; experiment: Antibacterial activity against Mycobacterium smegmatis; format: functional
Streptococcus salivarius [26] = experiment: Antibacterial activity against Streptococcus salivarius […] incubated for 24 hrs under aerobic condition by MABA; format: functional; details: read-out: MIC100; method in brief: as §3
Staphylococcus aureus [27] = experiment: Antibacterial activity against Staphylococcus aureus BAA 44 incubated for 24 hrs under aerobic condition by MABA; format: functional; details: BAA 44, 24 h, read-out: MIC100; method in brief: as §1
Escherichia coli [28] = experiment: Bactericidal activity against Escherichia coli ATCC 10798 incubated for 24 hrs under aerobic condition by MABA; format: functional; details: ATCC 10798, 24 h
Enterococcus faecalis [29] = experiment: Bactericidal activity against Enterococcus faecalis ATCC 19433 incubated for 24 hrs under aerobic condition by MABA; format: functional; details: ATCC 19433, 24 h
Bacillus subtilis [30] = experiment: Antibacterial activity against Bacillus subtilis ATCC 6051 incubated for 24 hrs under aerobic condition by MABA; format: functional; details: ATCC 6051, 24 h, read-out: MIC100; method in brief: as §1
Streptococcus pneumoniae [31] = experiment: Antibacterial activity against Streptococcus pneumoniae ATCC 6301 incubated for 24 hrs under aerobic condition by MABA; format: functional; details: ATCC 6301, 24 h, read-out: MIC100; method in brief: as §1
Enterococcus faecalis [32] = experiment: Bactericidal activity against Enterococcus faecalis ATCC 349 incubated for 24 hrs under aerobic condition by MABA; format: functional; details: ATCC 349, 24 h
[33] = system: Mycobacterium tuberculosis; experiment: Antibacterial activity against replicating Mycobacterium tuberculosis H37Rv incubated for 15 days under aerobic condition by MABA; format: functional; details: 360 h, read-out: MIC100; method in brief: as §2
Staphylococcus aureus [34] = experiment: Antibacterial activity against Staphylococcus aureus incubated for 24 hrs under aerobic condition by MABA; format: functional; details: read-out: MIC100; method in brief: as §3
[35] = system: Mycobacterium tuberculosis; experiment: Antibacterial activity against Mycobacterium tuberculosis Erdman infected in Balb/c mouse assessed as reduction in bacterial load in lungs at 2.5 mg/kg, po for 3 weeks starting from 10 days post infection measured on day 21 post infection; format: functional, Erdman = ATCC 35801
Method in brief: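 Female BALB/c mice, 7–8 weeks old, are aerosol-infected with Mtb Erdman. From day 10 they receive oral gavage in water for three weeks, in groups of 5. Lungs and spleens are harvested at day 21 post-infection and plated for CFU. Efficacy is the log10 reduction in lung burden versus untreated (vehicle) controls.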

Vero = experiment: Cytotoxicity against African green monkey Vero cells assessed as reduction in cell viability after 72 hrs by MTT assay; format: cell-based; details: Chlorocebus sabaeus
Method in brief: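 Vero cells were grown in complete EMEM with 10% FBS and exposed for 72 h to 0.78–200 µg/mL. The medium was then swapped for phenol-red-free EMEM and MTT was added. Formazan absorbance was read at 570 nm to give IC50.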

[36] = system: Mycobacterium tuberculosis; experiment: Bactericidal activity against non-replicating Mycobacterium tuberculosis CDC1551 expressing tdTomato infected in mouse J774A.1 cells at 2 times MIC up to 72 hrs by UV-Visible spectroscopic method; format: functional, organism-based
Method in brief: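 J774A.1 macrophages are seeded at […] cells/well in DMEM and incubated overnight at 37 °C. They are infected with saline-washed Mtb CDC1551-tdTomato (10^6 bacteria, MOI ≈10), and extracellular bacteria are washed off with PBS. Treatment is at 2×MIC, with fluorescence emission read at 581 nm at 24, 48, 72 and 96 h. Survivors are confirmed by serial dilution and plating on 7H11.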

C=C[C@]1(C)C[C@@H](OC(=O)CSC(C)(C)CNC(=O)[C@H](N)C(C)C)[C@]2(C)[C@H](C)CC[C@]3(CCC(=O)[C@H]32)[C@@H](C)[C@@H]1O [VALNEMULIN]
MBC (Streptococcus salivarius [1]): > 25 µg/mL
MIC (Klebsiella pneumoniae [2]): 12.5 µg/mL (≈ 22.1 µM)
MIC (Staphylococcus aureus [3]): > 25 µg/mL
t1/2 [4]: 10 min
MBC [5]: 25 µg/mL (≈ 44.3 µM)
MBC (Klebsiella pneumoniae [6]): 25 µg/mL (≈ 44.3 µM)
selectivity ratio [7]: 4.79
MBC [8]: 6.25 µg/mL (≈ 11.1 µM)
MBC (Acinetobacter baumannii [9]): 6.25 µg/mL (≈ 11.1 µM)
MIC (Escherichia coli [10]): 12.5 µg/mL (≈ 22.1 µM)
inhibition (Escherichia coli [11]): Active
MBC (Staphylococcus aureus [12]): > 25 µg/mL
MBC (Clostridioides difficile): 1.56 µg/mL (≈ 2.76 µM)
MIC (Acinetobacter baumannii [13]): 4.69 µg/mL (≈ 8.3 µM)
MBC (Staphylococcus aureus [14]): > 25 µg/mL
MIC [15]: 12.5 µg/mL (≈ 22.1 µM)
MIC (Enterococcus faecalis [16]): > 25 µg/mL
MBC (Staphylococcus aureus [17]): > 25 µg/mL
MBC (Bacillus subtilis [18]): 25 µg/mL (≈ 44.3 µM)
MIC (Staphylococcus aureus [19]): > 25 µg/mL
MIC (Enterococcus faecalis [20]): 6.25 µg/mL (≈ 11.1 µM)
MBC (Streptococcus pneumoniae [21]): > 25 µg/mL
MBC (Staphylococcus aureus [22]): 0.8 µg/mL (≈ 1.42 µM)
MBC (Staphylococcus aureus [23]): > 25 µg/mL
MIC (Staphylococcus aureus [24]): > 25 µg/mL
MIC [25]: 8 to 16 µg/mL (≈ 14.2 to 28.3 µM)
MIC (Streptococcus salivarius [26]): 0.4 µg/mL (≈ 0.708 µM)
MIC (Staphylococcus aureus [27]): > 25 µg/mL
MBC (Escherichia coli [28]): > 25 µg/mL
MBC (Enterococcus faecalis [29]): 12.5 µg/mL (≈ 22.1 µM)
MIC (Bacillus subtilis [30]): 12.5 µg/mL (≈ 22.1 µM)
MIC (Streptococcus pneumoniae [31]): 12.5 µg/mL (≈ 22.1 µM)
MBC (Enterococcus faecalis [32]): > 25 µg/mL
MIC [33]: 3.13 µg/mL (≈ 5.54 µM)
MIC (Staphylococcus aureus [34]): 0.4 µg/mL (≈ 0.708 µM)

NNC(=O)c1ccncc1 [ISONIAZID]
log(activity) [35]: 4.22
selectivity ratio [7]: > 2000
MBC [8]: 0.57 µg/mL (≈ 4.16 µM)
IC50 (Vero): > 200 µg/mL
MIC [33]: 0.04 to 0.1 µg/mL (≈ 0.292 to 0.729 µM)
Activity [36]: inactive

Source: ChEMBL document CHEMBL4229550, “An antimycobacterial pleuromutilin analogue effective against dormant bacilli” (Bioorg Med Chem, 2018)
